Where a chain is given by its changes, count along the chain named.
Experiments:
Settings in all cases: stereoisomer not certain
OR1F12P (Homo sapiens) = biological target: T1, OR1F12P (Homo sapiens) (UniProt Q8NHA8)
T1 sequence (whole entry): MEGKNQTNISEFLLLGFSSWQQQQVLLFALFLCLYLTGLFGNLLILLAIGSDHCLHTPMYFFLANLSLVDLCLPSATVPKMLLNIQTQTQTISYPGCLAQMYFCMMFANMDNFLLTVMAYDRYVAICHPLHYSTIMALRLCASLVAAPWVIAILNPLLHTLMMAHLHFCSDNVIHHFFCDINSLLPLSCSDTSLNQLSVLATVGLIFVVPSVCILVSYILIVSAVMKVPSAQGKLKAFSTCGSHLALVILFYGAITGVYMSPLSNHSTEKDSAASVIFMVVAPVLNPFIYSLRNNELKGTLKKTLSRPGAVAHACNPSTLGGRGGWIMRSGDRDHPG
Procedure, shortened: (§1)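 Each entry records the cell line, G-protein, co-transfected protein and tags used. Methods varied with the source, often transient luciferase assays in mammalian cell lines. A receptor–molecule pair is called responsive (active) if the original authors judged its signal statistically different from baseline and non-responsive (inactive) otherwise.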

OR1F1 = tested on: T2, OR1F1
T2 sequence (whole entry): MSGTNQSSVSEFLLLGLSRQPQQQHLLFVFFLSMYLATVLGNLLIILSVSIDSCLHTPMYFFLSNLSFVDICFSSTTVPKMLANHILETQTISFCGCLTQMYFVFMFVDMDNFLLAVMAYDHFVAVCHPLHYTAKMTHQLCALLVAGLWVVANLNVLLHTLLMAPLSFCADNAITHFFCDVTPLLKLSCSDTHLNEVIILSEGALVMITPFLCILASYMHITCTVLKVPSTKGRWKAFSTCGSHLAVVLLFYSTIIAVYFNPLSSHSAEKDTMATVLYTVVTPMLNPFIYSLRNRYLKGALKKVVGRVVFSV
Procedure, shortened: as §1

OR1G1 (Homo sapiens) = biological target: T3, OR1G1 (Homo sapiens) (UniProt P47890)
T3 sequence (whole entry): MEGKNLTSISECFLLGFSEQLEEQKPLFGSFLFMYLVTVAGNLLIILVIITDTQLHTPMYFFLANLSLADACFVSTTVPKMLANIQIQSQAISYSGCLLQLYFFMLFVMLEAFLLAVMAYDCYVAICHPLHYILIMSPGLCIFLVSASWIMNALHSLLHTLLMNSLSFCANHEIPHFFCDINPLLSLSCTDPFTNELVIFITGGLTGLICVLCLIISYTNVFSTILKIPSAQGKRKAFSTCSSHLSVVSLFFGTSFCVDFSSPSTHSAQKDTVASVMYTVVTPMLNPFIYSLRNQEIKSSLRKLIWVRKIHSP
Procedure, shortened: as §1

OR1I1 (Homo sapiens) = biological target: T4, OR1I1 (Homo sapiens) (UniProt O60431)
T4 sequence (whole entry): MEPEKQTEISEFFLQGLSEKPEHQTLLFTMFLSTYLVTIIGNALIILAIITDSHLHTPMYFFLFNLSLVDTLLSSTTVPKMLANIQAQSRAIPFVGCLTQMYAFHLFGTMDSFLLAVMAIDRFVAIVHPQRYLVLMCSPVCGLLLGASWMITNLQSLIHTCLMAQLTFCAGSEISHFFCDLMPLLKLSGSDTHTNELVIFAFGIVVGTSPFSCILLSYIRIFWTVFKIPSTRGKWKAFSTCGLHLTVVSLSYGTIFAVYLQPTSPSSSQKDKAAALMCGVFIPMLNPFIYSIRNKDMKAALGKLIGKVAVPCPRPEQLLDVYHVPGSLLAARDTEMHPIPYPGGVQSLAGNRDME
Procedure, shortened: as §1

OR1J1 (Homo sapiens) = biological target: T5, OR1J1 (Homo sapiens) (UniProt Q8NGS3)
T5 sequence (whole entry): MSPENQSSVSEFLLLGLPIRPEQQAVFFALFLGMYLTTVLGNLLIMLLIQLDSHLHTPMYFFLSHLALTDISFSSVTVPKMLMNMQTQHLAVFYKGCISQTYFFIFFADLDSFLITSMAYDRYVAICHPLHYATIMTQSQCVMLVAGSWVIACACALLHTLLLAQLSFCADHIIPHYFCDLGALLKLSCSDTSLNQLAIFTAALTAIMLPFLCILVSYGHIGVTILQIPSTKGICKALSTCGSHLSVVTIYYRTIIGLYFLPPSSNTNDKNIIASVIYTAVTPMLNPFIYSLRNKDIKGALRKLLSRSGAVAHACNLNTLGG
Procedure, shortened: as §1

OR1J2 (Homo sapiens) = biological target: T6, OR1J2 (Homo sapiens) (UniProt Q8NGS2)
T6 sequence (whole entry): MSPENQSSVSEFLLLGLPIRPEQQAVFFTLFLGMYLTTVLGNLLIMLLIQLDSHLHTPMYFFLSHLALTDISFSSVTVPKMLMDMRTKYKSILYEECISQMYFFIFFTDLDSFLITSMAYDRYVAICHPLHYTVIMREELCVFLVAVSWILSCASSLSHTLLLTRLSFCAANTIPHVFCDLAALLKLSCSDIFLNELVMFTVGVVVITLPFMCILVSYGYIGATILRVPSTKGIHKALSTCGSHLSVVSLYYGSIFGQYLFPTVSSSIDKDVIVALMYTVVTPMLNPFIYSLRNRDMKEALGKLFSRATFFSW
Procedure, shortened: as §1

OR1J4 (Homo sapiens) = biological target: T7, OR1J4 (Homo sapiens) (UniProt Q8NGS1)
T7 sequence (whole entry): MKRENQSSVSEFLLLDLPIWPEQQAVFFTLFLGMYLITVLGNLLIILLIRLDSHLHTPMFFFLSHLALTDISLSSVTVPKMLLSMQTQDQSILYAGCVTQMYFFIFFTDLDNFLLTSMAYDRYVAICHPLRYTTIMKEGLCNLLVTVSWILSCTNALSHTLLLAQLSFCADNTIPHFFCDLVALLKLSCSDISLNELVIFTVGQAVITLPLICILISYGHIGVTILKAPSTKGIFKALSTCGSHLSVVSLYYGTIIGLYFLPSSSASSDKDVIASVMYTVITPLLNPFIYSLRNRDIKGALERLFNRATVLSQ
Procedure, shortened: as §1

OR1K1 (Homo sapiens) = biological target: T8, OR1K1 (Homo sapiens) (UniProt Q8NGR3)
T8 sequence (whole entry): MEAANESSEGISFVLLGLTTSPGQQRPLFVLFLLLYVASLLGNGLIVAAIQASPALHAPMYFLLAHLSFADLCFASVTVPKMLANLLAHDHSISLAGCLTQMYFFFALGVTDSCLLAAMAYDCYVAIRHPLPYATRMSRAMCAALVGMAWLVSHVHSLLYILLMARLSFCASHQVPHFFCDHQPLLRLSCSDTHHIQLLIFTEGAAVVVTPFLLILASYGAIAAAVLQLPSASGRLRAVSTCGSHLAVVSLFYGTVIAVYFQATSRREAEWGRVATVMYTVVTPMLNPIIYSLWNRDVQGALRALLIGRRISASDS
Procedure, shortened: as §1

OR1L1 = tested on: T9, OR1L1
T9 sequence (whole entry): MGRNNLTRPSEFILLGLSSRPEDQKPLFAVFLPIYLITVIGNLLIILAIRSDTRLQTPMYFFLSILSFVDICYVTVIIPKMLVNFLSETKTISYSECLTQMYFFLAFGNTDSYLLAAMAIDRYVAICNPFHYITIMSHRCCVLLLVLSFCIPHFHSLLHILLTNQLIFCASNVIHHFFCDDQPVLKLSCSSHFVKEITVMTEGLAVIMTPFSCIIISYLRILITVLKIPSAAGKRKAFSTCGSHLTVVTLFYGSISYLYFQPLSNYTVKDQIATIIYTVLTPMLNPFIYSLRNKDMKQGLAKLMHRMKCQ
Procedure, shortened: as §1

OR1L3 (Homo sapiens) = biological target: T10, OR1L3 (Homo sapiens) (UniProt Q8NH93)
T10 sequence (whole entry): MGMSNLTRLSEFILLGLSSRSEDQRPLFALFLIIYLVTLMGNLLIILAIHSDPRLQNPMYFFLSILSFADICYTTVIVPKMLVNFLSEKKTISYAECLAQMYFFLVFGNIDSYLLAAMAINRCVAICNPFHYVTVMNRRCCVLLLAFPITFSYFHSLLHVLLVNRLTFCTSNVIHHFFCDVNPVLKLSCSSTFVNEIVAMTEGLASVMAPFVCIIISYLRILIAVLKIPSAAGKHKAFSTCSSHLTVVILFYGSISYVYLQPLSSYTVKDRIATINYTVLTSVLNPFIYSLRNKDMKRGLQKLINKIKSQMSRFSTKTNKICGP
Procedure, shortened: as §1

OR1L4 (Homo sapiens) = biological target: T11, OR1L4 (Homo sapiens) (UniProt Q8NGR5)
T11 sequence (whole entry): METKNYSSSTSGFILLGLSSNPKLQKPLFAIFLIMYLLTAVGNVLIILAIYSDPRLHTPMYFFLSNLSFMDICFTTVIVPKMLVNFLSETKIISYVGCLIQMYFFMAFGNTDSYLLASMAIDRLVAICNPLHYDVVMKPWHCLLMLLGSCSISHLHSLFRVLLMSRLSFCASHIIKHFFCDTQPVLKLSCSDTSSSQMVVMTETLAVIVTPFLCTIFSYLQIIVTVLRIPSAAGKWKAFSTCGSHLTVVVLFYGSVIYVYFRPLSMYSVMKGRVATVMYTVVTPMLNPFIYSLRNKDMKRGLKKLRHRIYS
Procedure, shortened: as §1

OR1L4 = tested on: T12, OR1L4
T12 sequence (whole entry): T11 sequence (whole entry) with G234R
Procedure, shortened: as §1

OR1L6 = tested on: T13, OR1L6
T13 sequence (whole entry): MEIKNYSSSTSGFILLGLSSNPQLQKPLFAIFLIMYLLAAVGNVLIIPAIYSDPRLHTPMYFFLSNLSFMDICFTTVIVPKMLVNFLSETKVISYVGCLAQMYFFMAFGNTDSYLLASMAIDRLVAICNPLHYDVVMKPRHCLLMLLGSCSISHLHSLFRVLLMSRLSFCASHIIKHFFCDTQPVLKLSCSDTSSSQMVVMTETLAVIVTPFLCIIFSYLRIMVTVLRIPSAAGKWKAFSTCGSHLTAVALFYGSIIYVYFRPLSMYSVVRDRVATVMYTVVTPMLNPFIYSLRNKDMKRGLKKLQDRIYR
Procedure, shortened: as §1

OR1L8 (Homo sapiens) = biological target: T14, OR1L8 (Homo sapiens) (UniProt Q8NGR8)
T14 sequence (whole entry): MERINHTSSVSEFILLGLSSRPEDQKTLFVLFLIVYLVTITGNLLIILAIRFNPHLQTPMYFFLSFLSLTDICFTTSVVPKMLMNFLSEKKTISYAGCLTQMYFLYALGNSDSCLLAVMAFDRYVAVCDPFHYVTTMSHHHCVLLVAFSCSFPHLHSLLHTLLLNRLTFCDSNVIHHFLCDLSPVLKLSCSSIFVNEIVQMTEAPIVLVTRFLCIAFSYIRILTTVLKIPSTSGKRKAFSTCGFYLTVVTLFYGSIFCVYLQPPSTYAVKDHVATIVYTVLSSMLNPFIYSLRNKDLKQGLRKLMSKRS
Procedure, shortened: as §1

OR1L8 T27P R211P = tested on: T15, OR1L8 T27P R211P
T15 sequence (whole entry): T14 sequence (whole entry) with T27P, R211P
Procedure, shortened: as §1

OR1M1 (Homo sapiens) = biological target: T16, OR1M1 (Homo sapiens) (UniProt Q8NGA1)
T16 sequence (whole entry): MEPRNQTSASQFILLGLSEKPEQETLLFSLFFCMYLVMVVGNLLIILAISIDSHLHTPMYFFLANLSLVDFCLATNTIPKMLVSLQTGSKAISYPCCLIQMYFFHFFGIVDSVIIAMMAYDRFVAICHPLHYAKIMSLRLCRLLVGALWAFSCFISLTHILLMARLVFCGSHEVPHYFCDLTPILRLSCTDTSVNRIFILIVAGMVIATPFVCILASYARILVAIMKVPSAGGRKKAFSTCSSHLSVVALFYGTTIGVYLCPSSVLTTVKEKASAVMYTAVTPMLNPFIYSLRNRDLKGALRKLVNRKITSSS
Procedure, shortened: as §1

OR1N1 (Homo sapiens) = biological target: T17, OR1N1 (Homo sapiens) (UniProt Q8NGS0)
T17 sequence (whole entry): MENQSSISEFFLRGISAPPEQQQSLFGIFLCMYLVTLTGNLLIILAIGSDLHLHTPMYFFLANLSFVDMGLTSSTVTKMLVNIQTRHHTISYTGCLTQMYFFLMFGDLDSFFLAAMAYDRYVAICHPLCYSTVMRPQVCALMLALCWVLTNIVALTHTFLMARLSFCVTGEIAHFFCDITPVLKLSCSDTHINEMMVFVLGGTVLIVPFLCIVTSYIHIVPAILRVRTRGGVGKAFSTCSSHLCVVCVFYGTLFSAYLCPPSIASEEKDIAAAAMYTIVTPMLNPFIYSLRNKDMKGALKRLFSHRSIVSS
Procedure, shortened: as §1

OR1N2 W37R = tested on: T18, OR1N2 W37R
T18 sequence (whole entry): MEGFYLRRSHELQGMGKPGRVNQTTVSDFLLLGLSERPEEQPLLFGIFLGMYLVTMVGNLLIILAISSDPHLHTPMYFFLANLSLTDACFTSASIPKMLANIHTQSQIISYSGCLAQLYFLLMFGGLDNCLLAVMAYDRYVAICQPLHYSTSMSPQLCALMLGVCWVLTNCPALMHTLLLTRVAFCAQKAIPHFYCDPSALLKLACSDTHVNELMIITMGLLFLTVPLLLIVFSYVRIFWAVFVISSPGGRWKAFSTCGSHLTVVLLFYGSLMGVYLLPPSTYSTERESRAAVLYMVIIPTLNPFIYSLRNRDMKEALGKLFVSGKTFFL
Procedure, shortened: as §1

Measured: odorant receptor agonist call

CCC1OC(C)=C(O)C1=O (centres undefined)
inactive: all assays above

O=CN1CCCCC1
inactive: OR1F1

Source: the M2OR odorant receptor database
